Two compounds from ChEMBL document CHEMBL3526127, “Absorption, elimination, and metabolism of CS-1036, a novel α-amylase inhibitor in rats and monkeys, and the relationship between gastrointestinal distribution and suppression of glucose absorption” (Drug Metab Dispos, 2013) can be followed below.

Series [1] is described as follows: Drug excretion in F344 rat feces at 1 mg/kg, iv administered as single dose after 0 to 168 hrs by scintillation counting method. It is filed as ADME, organism-based. The arrangement: dose 1 mg/kg, route intravenous. The conditions noted are these: in vivo. In outline: (§1)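 Fasted F344 rats (152–156 g iv via tail vein; 154–159 g oral; n = 4) received [14C]-labelled drug at 1 mg/kg (41.9 µCi/kg). Animals were kept in metabolic cages; urine and feces were collected to 168 h, and expired CO2 was trapped in 2-aminoethanol/2-methoxyethanol (1:1) to 48 h. Samples were counted by liquid scintillation (feces homogenized). Results are % of dose, mean ± S.D.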

Series [2] concerns Cynomolgus monkey. Kind of series: Drug excretion in cynomolgus monkey assessed as drug level found during cage washing at 3 mg/kg, iv administered as single dose after 0 to 336 hrs by scintillation counting method. It is filed as ADME, organism-based, Macaca fascicularis. The arrangement: dose 3 mg/kg, route intravenous. The settings on record: in vivo. In outline: (§2)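 Fasted cynomolgus monkeys (n = 4) received [14C]-labelled drug at 3 mg/kg, iv via saphenous vein (191 µCi/kg) or orally by stomach catheter (156.5 µCi/kg). Urine, feces and water cage-wash were collected to 336 h. Samples were counted by liquid scintillation; feces were homogenized in 4-fold water. Results are % of dose, mean ± S.D.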

Series [3] deals with Cynomolgus monkey. Kind of series: Total drug excretion in cynomolgus monkey at 3 mg/kg, po administered as single dose after 0 to 336 hrs by scintillation counting method. Also noted: dose 3 mg/kg, route oral. The conditions noted are these: in vivo. It is filed as ADME, organism-based, Macaca fascicularis. In outline:
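Fasted male cynomolgus monkeys (n = 4) were dosed with 14C-labelled drug at 3 mg/kg, iv via saphenous vein (191 µCi/kg) or orally by stomach catheter (156.5 µCi/kg). Urine, feces and cage-wash water were collected to 336 h. Radioactivity was measured by liquid scintillation counting, with feces homogenized in water, and expressed as % of dose.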

A short description of series [4]: Drug excretion in cynomolgus monkey feces at 3 mg/kg, po administered as single dose after 0 to 336 hrs by scintillation counting method. It is filed as ADME, organism-based, Macaca fascicularis. The arrangement: dose 3 mg/kg, route oral. The conditions noted are these: in vivo. In a few lines:
as §2

The next series relates to Plasma. As to the kind of experiment: Drug metabolism in po dosed F344 rat plasma by LC-MS/MS method. The class given is ADME, organism-based. The conditions noted are these: in vivo.
Series [5] can be described thus: Ratio of drug level in blood to plasma in cynomolgus monkey after 5 mins. The class given is ADME, Macaca fascicularis.
Series [6] has as its system Rattus norvegicus. As to the kind of experiment: Total drug excretion in F344 rat at 1 mg/kg, iv administered as single dose after 0 to 48 hrs by scintillation counting method. It is filed as ADME, organism-based. The arrangement: dose 1 mg/kg, route intravenous. The conditions noted are these: in vivo. In outline: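 Fasted F344 rats (n = 4) received [14C]-labelled drug at 1 mg/kg (41.9 µCi/kg), iv via tail vein or oral. They were housed in metabolic cages. Urine and feces were collected to 168 h, and expired CO2 was trapped in 2-aminoethanol/2-methoxyethanol to 48 h. Radioactivity was counted by liquid scintillation, feces after homogenization. Results are % of dose.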

The nature of series [7]: Drug excretion in cynomolgus monkey feces at 3 mg/kg, iv administered as single dose after 0 to 336 hrs by scintillation counting method. The settings on record: in vivo. Also noted: dose 3 mg/kg, route intravenous. The class given is ADME, organism-based, Macaca fascicularis. In outline:
as §2

Series [8] in a line: Drug excretion in cynomolgus monkey urine at 3 mg/kg, po administered as single dose after 0 to 48 hrs by scintillation counting method. The settings on record: in vivo. It is filed as ADME, organism-based, Macaca fascicularis. Also noted: dose 3 mg/kg, route oral.
Series [9] deals with Rattus norvegicus. As to the kind of experiment: Total drug excretion in bile duct cannulated F344 rat at 1 mg/kg, po administered as single dose after 0 to 48 hrs by scintillation counting method. Also noted: dose 1 mg/kg, route oral. It is filed as ADME, organism-based. The settings on record: in vivo. In outline:
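Under ether anesthesia, the common bile duct of fasted F344 rats was cannulated. After recovery, rats received 1 mg/kg (41.9 µCi/kg) of the 14C-labelled compound iv or by oral gavage (n = 4). They were kept in Bollman cages, and bile was collected at 0–6, 6–24, 24–30 and 30–48 h at 4°C. Radioactivity was measured by liquid scintillation counting as % of dose.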

A short description of series [10]: Drug excretion in F344 rat expired air at 1 mg/kg, iv administered as single dose after 0 to 48 hrs by scintillation counting method. It is filed as ADME, organism-based. The arrangement: dose 1 mg/kg, route intravenous. The conditions noted are these: in vivo. In a few lines:
as §1

Series [11] in a line: AUClast in F344 rat at 1 mg/kg, po administered as single dose by LC-MS/MS method. The class given is ADME, organism-based. The arrangement: time 0 - last, dose 1 mg/kg, route oral. The conditions noted are these: plasma. In outline: (§3)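 Fasted male F344 rats (146–185 g) or male cynomolgus monkeys (3.48–4.29 kg), n = 4 per dose, given single iv or oral dose of 0.3, 1.0, 3.0 or 10.0 mg/kg; monkeys dosed with 2-week washouts. Blood sampled to 48 h; plasma stored frozen. LC-MS/MS with deuterated internal standard. Noncompartmental analysis: AUClast by trapezoidal rule; AUC0–inf = AUClast + Ctz/terminal rate constant; mean ± S.D.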

Series [12] is described as follows: Cmax in cynomolgus monkey at 0.3 mg/kg, po administered as single dose by LC-MS/MS method. The settings on record: in vivo. Also noted: dose 0.3 mg/kg, route oral. It is filed as ADME, organism-based, Macaca fascicularis. In outline:
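Fasted male F344 rats (146–185 g) and cynomolgus monkeys (3.48–4.29 kg), n = 4 each, received a single oral dose; monkeys had 2-week washouts. Plasma sampled up to 48 h, stored at […], assayed by LC-MS/MS with a deuterated internal standard. Cmax taken from observed data by noncompartmental analysis; mean ± S.D. (n = 3 or 4).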

A short description of series [13]: Oral bioavailability in F344 rat at 1 mg/kg administered as single dose by LC-MS/MS method. It is filed as ADME, organism-based. The conditions noted are these: in vivo. In a few lines: (§4)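 Male F344 rats (146–185 g) and male cynomolgus monkeys (3.48–4.29 kg), n = 4 each, fasted overnight, received single iv or oral doses of 0.3, 1.0, 3.0 or 10.0 mg/kg. Monkeys had 2-week washouts between doses. Plasma was sampled to 48 h and assayed by LC-MS/MS with deuterated internal standard. Noncompartmental analysis: tmax observed; t1/2 by regression on ≥3 terminal log points; Vss = dose·AUMC/(AUC0–inf)²; Foral = oral/iv AUC0–inf at the same dose.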

Series [14] is described as follows: AUClast in cynomolgus monkey at 1 mg/kg, iv administered as single dose by LC-MS/MS method. The settings on record: plasma. The class given is ADME, organism-based, Macaca fascicularis. Also noted: time 0 - last, dose 1 mg/kg, route intravenous. In outline:
as §3

A short description of series [15]: Clearance in cynomolgus monkey at 0.3 mg/kg, iv administered as single dose by LC-MS/MS method. The class given is ADME, organism-based, Macaca fascicularis. Also noted: dose 0.3 mg/kg, route intravenous. The conditions noted are these: in vivo. In a few lines:
(§5)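 Fasted male F344 rats (146–185 g) and male cynomolgus monkeys (3.48–4.29 kg), n = 4 each, received a single iv dose; monkeys had 2-week washouts between doses. Blood was sampled up to 48 h and plasma stored at […]. Plasma parent was quantified by LC-MS/MS with a deuterated internal standard. CL = dose/AUC0–inf by noncompartmental analysis; mean ± S.D.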

The nature of series [16]: Volume of distribution at steady state in cynomolgus monkey at 0.3 mg/kg, iv administered as single dose by LC-MS/MS method. The conditions noted are these: in vivo, read-out: Vdss. Also noted: dose 0.3 mg/kg, route intravenous. The class given is ADME, organism-based, Macaca fascicularis. In a few lines:
as §4

Series [17] in a line: Tmax in cynomolgus monkey at 0.3 mg/kg, po administered as single dose by LC-MS/MS method. It is filed as ADME, organism-based, Macaca fascicularis. Also noted: dose 0.3 mg/kg, route oral. The conditions noted are these: in vivo. In outline: as §4
Series [18] in a line: Cmax in F344 rat at 10 mg/kg, po administered as single dose by LC-MS/MS method. Also noted: dose 10 mg/kg, route oral. The conditions noted are these: in vivo. It is filed as ADME, organism-based.
Series [19] is described as follows: Oral bioavailability in cynomolgus monkey at 10 mg/kg administered as single dose by LC-MS/MS method. The class given is ADME, organism-based, Macaca fascicularis. The conditions noted are these: in vivo. In a few lines:
as §4

Series [20] can be described thus: AUClast in F344 rat at 10 mg/kg, po administered as single dose by LC-MS/MS method. The class given is ADME, organism-based. The arrangement: time 0 - last, dose 10 mg/kg, route oral. The conditions noted are these: plasma. In outline:
as §3

Series [21] is described as follows: Half life in F344 rat at 3 mg/kg, iv administered as single dose by LC-MS/MS method. The conditions noted are these: in vivo. The class given is ADME, organism-based. Also noted: dose 3 mg/kg, route intravenous. In a few lines: as §4
The nature of series [22]: AUC (0 to infinity) in cynomolgus monkey at 10 mg/kg, po administered as single dose by LC-MS/MS method. The class given is ADME, organism-based, Macaca fascicularis. The arrangement: time infinity, dose 10 mg/kg, route oral. The settings on record: plasma. In a few lines: as §3
Series [23] in a line: Clearance in F344 rat at 1 mg/kg, iv administered as single dose by LC-MS/MS method. The conditions noted are these: in vivo. It is filed as ADME, organism-based. Also noted: dose 1 mg/kg, route intravenous. In outline: as §5

Consider `C[C@H]1O[C@@H](O[C@H]2[C@H](O)[C@@H](O)[C@@H](O[14C@H]3[14C@H](O)[14CH2]N[14C@@H]3[14CH2]O)O[C@@H]2CO)[C@H](O)[C@@H](O)[C@@H]1O`, for which the Drug excretion in series [1] was determined as 17.82%; in the series with Cynomolgus monkey [2], 14.5%; in the series with Cynomolgus monkey [3], 95.15%; in series [4], 88.13%; with Rattus norvegicus [6], 86.96%; in [7], 0.66%. Further, the Drug excretion in [8] amounted to 4.54%; with Rattus norvegicus [9], 0.59%; in [10], 0.82%. Moreover, the Drug metabolism result with Plasma is “metabolite_not_detected”. In series [5], the blood plasma ratio at 5 min stood at 0.595.

Turning to `C[C@H]1O[C@@H](O[C@H]2[C@H](O)[C@@H](O)[C@@H](O[C@H]3[C@H](O)CN[C@@H]3CO)O[C@@H]2CO)[C@H](O)[C@@H](O)[C@@H]1O`, the AUC(0-t) in series [11] is 110 ng·h/mL; in [14], 5870 ng·h/mL; in [20], 1050 ng·h/mL. For the same compound, the figures for the Cmax in [12] and in series [18] were 5.23 ng/mL and 285 ng/mL, respectively. Also, the bioavailability in series [13] is 2.33%; in [19], 1.2%. Further, the clearance in series [15] stood at 2.55 mL/min/kg; in [23] it was 3.44 mL/min/kg. Moreover, in series [16], the Vd is 0.233 L/kg. Moreover, the time to peak (Tmax) in series [17] was 1.75 h. In series [21], this compound had a half-life of 23.6 h. Also, the area under the curve AUC(0-inf) in series [22] stood at 894 ng·h/mL.
